The results in this text go back to publication PMC7941041 (Biochemistry and Biophysics Reports, 2021).

Square brackets hold non-standard residues; d marks the D form. pS = N[C@@H](COP(=O)(O)O)C(=O)O

Broadly, the Kd is the concentration at which binding is half-saturated. High values mean a looser complex, low ones a tighter complex.

Test [1] has as its target T1, hArc-CT (residues 206–396, containing both lobes) (Homo sapiens, UniProt Q7LC44).
T1 sequence (Q7LC44 206-396): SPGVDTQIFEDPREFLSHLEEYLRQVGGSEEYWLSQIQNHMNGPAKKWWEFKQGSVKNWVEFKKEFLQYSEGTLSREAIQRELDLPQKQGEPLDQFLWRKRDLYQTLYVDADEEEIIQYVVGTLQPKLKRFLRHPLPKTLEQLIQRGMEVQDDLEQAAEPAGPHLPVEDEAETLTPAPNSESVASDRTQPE
The experiment in a line: ITC analysis of peptide binding to hArc-CT. As to conditions: 20 mM Tris-HCl pH 7.4, 150 mM NaCl, +25 °C, one-site binding model. In outline:
(§1)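 Human Arc constructs carried a cleavable His-MBP tag and were expressed in E. coli BL21 with IPTG induction at +30 °C. They were purified by Ni-NTA and size-exclusion chromatography, and TEV cleavage left an N-terminal GAMG. Peptides were N-acetylated and C-amidated. Peptide (2.5–5.0 mM) was titrated into the cell containing protein (0.25–0.5 mM).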
For orientation: In ITC the heat of successive injections is recorded.

Test [2] addresses T2, hArc-NL (residues 207–277) (Homo sapiens, UniProt Q7LC44).
T2 sequence (Q7LC44 207-277): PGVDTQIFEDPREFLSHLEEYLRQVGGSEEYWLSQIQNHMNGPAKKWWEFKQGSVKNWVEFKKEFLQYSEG
In words: ITC analysis of peptide binding to hArc-NL. The following applies: 20 mM Tris-HCl pH 7.4, 150 mM NaCl, +25 °C, one-site binding model. In outline:
as §1

For test [3], the target named is T3, human Arc N-lobe (hArc-NL, residues 207–277) (human, UniProt Q7LC44 207-277).
T3 sequence: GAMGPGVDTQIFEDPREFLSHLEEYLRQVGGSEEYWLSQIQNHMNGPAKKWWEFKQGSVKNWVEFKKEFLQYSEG
In words: ITC.

In test [4] the target is T4, human Arc C-terminal domain (hArc-CT, residues 206–396, containing both lobes) (human, UniProt Q7LC44 206-396).
T4 sequence: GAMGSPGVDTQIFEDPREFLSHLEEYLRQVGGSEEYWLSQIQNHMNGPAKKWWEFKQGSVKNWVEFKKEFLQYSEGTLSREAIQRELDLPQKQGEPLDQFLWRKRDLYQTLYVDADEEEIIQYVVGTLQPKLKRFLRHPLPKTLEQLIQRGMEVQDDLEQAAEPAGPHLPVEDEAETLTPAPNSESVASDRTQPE
In words: ITC.

In the case of “Ac-RIPSYRYRYQRRSRSSSRSTE-NH2 [pStg(long)]”, in test [1], the “-TΔS” value is recorded as “+14.0 kcal/mol/°” and the ΔH is -20.2 ± 0.2 kcal/mol.
Ac-MPGCFRMR-NH2 [GKAP-R5]: in test [2], the “-TΔS” value is “+4.7 kcal/mol/°” and the ΔH was -8.2 ± 0.3 kcal/mol.
With Ac-TSPKFRSR-NH2 [GKAP-R4], in test [2], the “-TΔS” value is reported as “+6.6 kcal/mol/°” and the ΔH is -10.9 ± 0.4 kcal/mol. Also, in test [1], the “-TΔS” value is recorded as “+2.5 kcal/mol/°” and the ΔH was -6.8 ± 0.1 kcal/mol.
The matching figures for Ac-RIPSYRYR-NH2 [pStg(wt)]: “+7.0 kcal/mol/°”, -13.1 ± 0.1 kcal/mol, “+6.4 kcal/mol/°” and -12.0 ± 0.2 kcal/mol.
For “Ac-TSPKFRSRNESYMRAMST-NH2 [GKAP-R4(long)]”, in test [2], the “-TΔS” value is recorded as “+3.1 kcal/mol/°” and the ΔH is -7.2 ± 0.2 kcal/mol. In addition, in test [1], the “-TΔS” value is listed as “+2.2 kcal/mol/°” and the ΔH was -6.8 ± 0.2 kcal/mol.

B1: phosphorylated stargazin peptide pStg(phos) (peptide)
peptide: Ac-RIP[pS]YRYR-NH2
SMILES: CC[C@H](C)[C@H](NC(=O)[C@H](CCCNC(=N)N)NC(C)=O)C(=O)N1CCC[C@H]1C(=O)N[C@@H](COP(=O)(O)O)C(=O)N[C@@H](Cc1ccc(O)cc1)C(=O)N[C@@H](CCCNC(=N)N)C(=O)N[C@@H](Cc1ccc(O)cc1)C(=O)N[C@@H](CCCNC(=N)N)C(N)=O
In test [3], B1 had a dH of -66.5 ± 0.6 kcal/mol.
In test [3], Ac-MPGCFRMR-NH2 [GKAP repeat 5 peptide] registered a Kd of 2390 ± 314 µM and a dH of -8.2 ± 0.3 kcal/mol.
Consider Ac-RIPSYRYR-NH2 [stargazin peptide pStg(wt)], for which the Kd in test [3] stood at 33.6 ± 1.1 µM; in test [4] it was 80 ± 4 µM. Besides, the dH is -13.1 ± 0.1 kcal/mol in test [3] and -12 ± 0.2 kcal/mol in test [4].
Take Ac-TSPKFRSRNESYMRAMST-NH2 [long GKAP repeat 4 peptide]: in test [3], the Kd is 426 ± 12 µM and the dH is -7.2 ± 0.2 kcal/mol. In test [4], this molecule had a dissociation constant Kd of 391 ± 18 µM and a dH of -6.8 ± 0.2 kcal/mol.
In the case of Ac-RIPSYRYRYQRRSRSSSRSTE-NH2 [long stargazin peptide pStg(long)], in test [4], binding was characterised by a dissociation constant (Kd) of 26.4 ± 1.2 µM and the dH is -20.2 ± 0.2 kcal/mol.
Turning to Ac-TSPKFRSR-NH2 [GKAP repeat 4 peptide], the Kd in test [3] worked out at 714 ± 19 µM; in test [4] it was 763 ± 10 µM. In addition, the values for the dH in test [3] and in test [4] were -10.9 ± 0.4 kcal/mol and -6.8 ± 0.1 kcal/mol, respectively.
